Measurements reported in ChEMBL document CHEMBL4823320, “SAR of novel benzothiazoles targeting an allosteric pocket of DENV and ZIKV NS2B/NS3 proteases” (Bioorg Med Chem, 2021).

Key:
Genome polyprotein = Genome polyprotein (dengue virus type 2, UniProt P29990); experiment: Inhibition of DENV2 NS2B-NS3 protease expressed in Escherichia coli BL21(DE3) using Boc-Gly-Arg-Arg-AMC as substrate by FRET assay
In short: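 Recombinant His-tagged NS2B/NS3 protease, expressed in E. coli BL21-Gold (DE3) (1 mM IPTG, 20 °C, 16 h) and purified by Ni affinity and size exclusion. Assayed in 50 mM Tris pH 9.0, 20% glycerol, 1 mM Chaps, with 100 μM Boc-Gly-Arg-Arg-AMC. Fluorescence read every 30 s for 10 min at 25 °C; inhibitor 0.01–100 μM. IC50 from a four-parameter fit of hydrolysis rate; ≥3 independent experiments.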

Nonstructural protein 3 = Nonstructural protein 3 (Zika virus, UniProt A0A024AXB9); experiment: Inhibition of ZIKV NS2B-NS3 protease expressed in Escherichia coli BL21(DE3) using Boc-Gly-Arg-Arg-AMC as substrate by FRET assay
In short: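 His-tagged ZIKV NS2B/NS3 protease in 50 mM Tris pH 9.0, 20% glycerol, 1 mM CHAPS with 100 µM Boc-Gly-Arg-Arg-AMC. Dilution series 0.01–100 µM, read every 30 s for 10 min at 25 °C. IC50 from a four-parameter fit of hydrolysis rate; mean ± SD of ≥3 independent measurements.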

[1] = molecular target: Genome polyprotein (dengue virus type 2) (UniProt P29990); experiment: Inhibition of DENV2 NS2B-NS3 protease expressed in Escherichia coli BL21(DE3) using Boc-Gly-Arg-Arg-AMC as substrate at 20 uM by FRET assay
In short: (§1)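 His-tagged NS2B/NS3 protease, purified by Ni affinity and size exclusion, in 50 mM Tris pH 9.0, 20% glycerol, 1 mM CHAPS with 100 µM Boc-Gly-Arg-Arg-AMC. Fluorescence is read every 30 s for 10 min at 25 °C. Percent inhibition is at a single inhibitor concentration of 20, 100 or 200 µM; ≥3 independent measurements.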

[2] = molecular target: Nonstructural protein 3 (Zika virus) (UniProt A0A024AXB9); experiment: Inhibition of ZIKV NS2B-NS3 protease expressed in Escherichia coli BL21(DE3) using Boc-Gly-Arg-Arg-AMC as substrate at 20 uM by FRET assay; in short: as §1
Trypsin (Homo sapiens) = Trypsin (Homo sapiens) (UniProt P07477+P07478+P35030); experiment: Inhibition of Trypsin (unknown origin) assessed as residual enzyme activity at 20 uM by FRET assay relative to control; assay type: protein assay
In short: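 Trypsin in 50 mM Tris pH 8.0, 100 mM NaCl, 5 mM EDTA with 40 µM Z-Phe-Arg-AMC. Compound at 20 µM, read every 30 s for 10 min at 25 °C. Residual activity is relative to DMSO control; mean ± SD, ≥3 independent measurements.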

[3] = molecular target: Prothrombin (Homo sapiens) (UniProt P00734); experiment: Inhibition of Thrombin (unknown origin) assessed as residual enzyme activity at 20 uM by FRET assay relative to control
In short: (§2)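 Compound at 20 µM, read every 30 s for 10 min at 25 °C. Residual activity is relative to DMSO control; mean ± SD, ≥3 independent measurements.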

[4] = Inhibition of Rhodesain (unknown origin) assessed as residual enzyme activity at 20 uM by FRET assay relative to control
In short: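 Compound at 20 µM, fluorescence read every 30 s for 10 min at 25 °C. Residual activity is relative to DMSO control; mean ± SD, ≥3 independent measurements.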

[5] = system: Severe acute respiratory syndrome coronavirus 2; experiment: Inhibition of SARS-CoV-2 Main protease assessed as residual enzyme activity at 20 uM by FRET assay relative to control
In short: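 Compound at 20 μM; fluorescence read every 30 s for 10 min at 25 °C. Residual activity expressed relative to DMSO control; mean of ≥3 independent measurements.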

[6] = molecular target: Urokinase-type plasminogen activator (Homo sapiens) (UniProt P00749); experiment: Inhibition of Urokinase plasminogen activator (unknown origin) assessed as residual enzyme activity at 20 uM by FRET assay relative to control
In short: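 Urokinase plasminogen activator in 50 mM Tris pH 7.4, 50 mM NaCl, 0.5 mM EDTA with 240 µM Z-Gly-Gly-Arg-AMC. Compound at 20 µM, read every 30 s for 10 min at 25 °C. Residual activity is relative to DMSO control; mean ± SD, ≥3 independent measurements.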

[7] = molecular target: Chymotrypsin (Homo sapiens) (UniProt Q99895+P17538+P40313+Q6GPI1); experiment: Inhibition of Chymotrypsin (unknown origin) assessed as residual enzyme activity at 20 uM by FRET assay relative to control; assay type: protein assay
In short: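 α-Chymotrypsin in 50 mM Tris pH 8.0, 100 mM NaCl with Succ-Leu-Tyr-AMC. Compound at 20 µM, read every 30 s for 10 min at 25 °C. Residual activity is relative to DMSO control; mean ± SD, ≥3 independent measurements.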

[8] = molecular target: T1, Sortase A (Staphylococcus aureus) (UniProt Q9S446); experiment: Inhibition of staphylococcus aureus Sortase A protease assessed as residual enzyme activity at 20 uM by FRET assay relative to control; in short: as §2
T1 sequence (whole entry): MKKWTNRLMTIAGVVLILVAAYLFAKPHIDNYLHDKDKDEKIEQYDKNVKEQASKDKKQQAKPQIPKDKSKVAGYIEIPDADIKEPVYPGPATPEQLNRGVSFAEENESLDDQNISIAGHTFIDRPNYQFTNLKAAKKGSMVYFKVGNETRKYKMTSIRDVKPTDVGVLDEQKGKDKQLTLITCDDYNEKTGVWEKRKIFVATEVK

[9] = Chemical stability of compound in tris assay buffer at pH 9 measured after 90 mins by HPLC/MS analysis; assay type: physicochemical; settings: pH 9, 1.5 h
In short: (§3)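 Compound incubated in protease assay buffer (Tris pH 9.0) under simulated assay conditions and analysed by HPLC/MS after 15 min, 90 min and 20 h. Stability is the compound peak integral in the 210 nm UV trace as a proportion of the total integral.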

[10] = Chemical stability of compound in cell culture conditions at pH 7.4 HEPES buffer measured after 20 hrs by HPLC/MS analysis; assay type: physicochemical; settings: read-out: Stabilty
In short: (§4)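 Compound incubated under simulated cell-assay conditions (HEPES pH 7.4) and analysed by HPLC/MS after 15 min, 90 min and 20 h. Stability is the compound peak integral in the 210 nm UV trace as a fraction of the total integral.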

[11] = Chemical stability of compound in cell culture conditions at pH 7.4 HEPES buffer measured after 15 mins by HPLC/MS analysis; assay type: physicochemical; settings: read-out: Stabilty; in short: as §4
[12] = Chemical stability of compound in tris assay buffer at pH 9 measured after 15 mins by HPLC/MS analysis; assay type: physicochemical; settings: pH 9, 0.25 h; in short: as §3
[13] = Chemical stability of compound in cell culture conditions at pH 7.4 HEPES buffer measured after 90 mins by HPLC/MS analysis; assay type: physicochemical; settings: read-out: Stabilty; in short: as §4
[14] = Chemical stability of compound in tris assay buffer at pH 9 measured after 20 hrs by HPLC/MS analysis; assay type: physicochemical; settings: pH 9, 20 h; in short: as §3

SMILES: O=C(Nc1ccccc1)[C@@H]1CCCN1C(=O)c1cc2cc(O)c(O)cc2s1
- IC50 (Genome polyprotein): 4.01 µM
- IC50 (Nonstructural protein 3): 3.43 µM

SMILES: O=C(Nc1nc2cc(O)c(O)cc2s1)c1ccc(-c2ccccc2)cc1
- IC50 (Genome polyprotein): 7.8 µM
- IC50 (Nonstructural protein 3): 1.22 µM

SMILES: CCN(CC)C(=O)C[C@H](NC(=O)c1ccccc1)C(=O)Nc1nc2cc(O)c(O)cc2s1
- inhibition [1]: 16%
- inhibition [2]: 13%

SMILES: Cc1ccc(S(=O)(=O)N[C@H](C(=O)Nc2nc3cc(O)c(O)cc3s2)C(C)(C)C)cc1
- inhibition [1]: 44%
- IC50 (Nonstructural protein 3): 5.74 µM

SMILES: Cc1ccc(S(=O)(=O)N[C@@H](C)C(=O)Nc2nc3cc(O)c(O)cc3s2)cc1
- inhibition [1]: 39%
- IC50 (Nonstructural protein 3): 6.48 µM

SMILES: O=[N+]([O-])c1ccc2nc(NC(=S)Nc3ccc(I)cc3)sc2c1
- IC50 (Genome polyprotein): 11.2 µM
- IC50 (Nonstructural protein 3): 6.51 µM

SMILES: O=C(Nc1ccccc1)[C@@H]1CCCN1C(=O)c1nc2cc(O)c(O)cc2s1
- IC50 (Genome polyprotein): 11.6 µM
- IC50 (Nonstructural protein 3): 4 µM

SMILES: O=C(Nc1nc2cc(O)c(O)cc2s1)c1ccc(Cl)cc1
- IC50 (Genome polyprotein): 5.97 µM
- IC50 (Nonstructural protein 3): 6.66 µM

SMILES: O=C(N[C@@H](Cc1ccc(O)cc1)C(=O)Nc1nc2cc(O)c(O)cc2s1)c1ccccc1
- inhibition [1]: 63%
- IC50 (Nonstructural protein 3): 4.59 µM

SMILES: O=C(C[C@H](NC(=O)c1ccccc1)C(=O)Nc1nc2cc(O)c(O)cc2s1)Nc1ccccc1
- IC50 (Genome polyprotein): 9.95 µM
- IC50 (Nonstructural protein 3): 5.48 µM

SMILES: O=C(Nc1ccccc1)[C@@H]1CCCN1C(=O)c1cc2cc(O)c(O)cc2[nH]1
- inhibition [1]: 36%
- inhibition [2]: 44%

SMILES: Cc1ccc(S(=O)(=O)N2CCC[C@@H]2C(=O)Nc2nc3cc(O)c(O)cc3s2)cc1
- Activity (Trypsin (Homo sapiens)): 96%
- Activity [3]: 97%
- Activity [4]: 93%
- Activity [5]: 94%
- Activity [6]: 100%
- Activity [7]: 100%
- Activity [8]: 83%

SMILES: O=C(Nc1ccccc1)c1cnc2cc(O)c(O)cc2c1
- IC50 (Genome polyprotein): 3.63 µM
- IC50 (Nonstructural protein 3): 6.38 µM

SMILES: O=C(CCNC(=O)c1ccccc1)Nc1nc2cc(O)c(O)cc2s1
- inhibition [1]: 23%
- inhibition [2]: 38%

SMILES: Cc1ccc(S(=O)(=O)N[C@@H](Cc2ccccc2)C(=O)Nc2nc3cc(O)c(O)cc3s2)cc1
- inhibition [1]: 33%
- IC50 (Nonstructural protein 3): 3.66 µM

SMILES: Cc1ccc(S(=O)(=O)NC(CSCc2ccccc2)C(=O)Nc2nc3cc(O)c(O)cc3s2)cc1 (single isomer, unassigned)
- inhibition [1]: 57%
- IC50 (Nonstructural protein 3): 2.13 µM

SMILES: O=C(Nc1ccccc1)[C@@H]1CCCN1C(=O)c1cnc2cc(O)c(O)cc2c1
- inhibition [1]: 23%
- inhibition [2]: 44%

SMILES: O=C(Nc1ccccc1)[C@@H]1CCCN1C(=O)c1cc2c(O)cc(O)cc2o1
- IC50 (Genome polyprotein): 27.7 µM
- IC50 (Nonstructural protein 3): 20.1 µM

SMILES: O=C(Nc1ccccc1)c1cc2cc(O)c(O)cc2[nH]1
- IC50 (Genome polyprotein): 6.9 µM
- IC50 (Nonstructural protein 3): 3.44 µM

SMILES: O=C(Nc1nc2cc(O)c(O)cc2s1)C(c1ccc(O)cc1)c1ccc(O)cc1
- inhibition [1]: 45%
- inhibition [2]: 54%

SMILES: O=C(Nc1ccccc1)[C@@H]1CCCCN1C(=O)c1cc2cc(O)c(O)cc2o1
- Activity (Trypsin (Homo sapiens)): 95%
- IC50 (Genome polyprotein): 4.73 µM
- Activity [3]: 93%
- Activity [4]: 90%
- Activity [5]: 57%
- Activity [6]: 94%
- Activity [7]: 77%
- IC50 (Nonstructural protein 3): 2.9 µM
- Activity [8]: 74%

SMILES: O=C(Nc1ccc(I)cc1)c1nc2cc(O)c(O)cc2s1
- IC50 (Genome polyprotein): 2.48 µM
- IC50 (Nonstructural protein 3): 1.3 µM

SMILES: O=C(CN(C(=O)c1ccccc1)c1ccccc1)Nc1nc2cc(O)c(O)cc2s1
- inhibition [1]: 56%
- IC50 (Nonstructural protein 3): 2.07 µM

SMILES: O=C(Nc1nc2cc(O)c(O)cc2s1)c1ccc(Cl)c(Cl)c1
- IC50 (Genome polyprotein): 4.86 µM
- inhibition [2]: 39%

SMILES: O=C(Nc1ccccc1)c1nc2cc(O)c(O)cc2s1
- Stabilty [9]: 94%
- IC50 (Genome polyprotein): 27 µM
- remaining at 20 h [10]: 95%
- remaining at 0.25 h [11]: 95%
- Stabilty [12]: 95%
- remaining at 1.5 h [13]: 95%
- IC50 (Nonstructural protein 3): 9.19 µM
- Stabilty [14]: 88%

SMILES: O=C(Nc1nc2ccc([N+](=O)[O-])cc2s1)c1ccc(I)cc1
- inhibition [1]: 36%
- inhibition [2]: 49%

SMILES: O=C(Nc1ccccc1)c1cc2cc(O)c(O)cc2s1
- IC50 (Genome polyprotein): 2.73 µM
- IC50 (Nonstructural protein 3): 1.59 µM

SMILES: Cc1ccc(C(=O)Nc2nc3cc(O)c(O)cc3s2)cc1
- IC50 (Genome polyprotein): 6.39 µM
- IC50 (Nonstructural protein 3): 15.4 µM

SMILES: CC[C@H](C)[C@H](NS(=O)(=O)c1ccc(C)cc1)C(=O)Nc1nc2cc(O)c(O)cc2s1
- inhibition [1]: 33%
- IC50 (Nonstructural protein 3): 5.35 µM

SMILES: O=C(O)C[C@H](NC(=O)c1ccccc1)C(=O)Nc1nc2cc(O)c(O)cc2s1
- inhibition [1]: 32%
- inhibition [2]: 45%

SMILES: Cc1ccc(S(=O)(=O)N[C@H](C)C(=O)Nc2nc3cc(O)c(O)cc3s2)cc1
- inhibition [1]: 14%
- inhibition [2]: 26%

SMILES: O=C(Nc1ccccc1)[C@@H]1CCCN1C(=O)c1ccc2cc(O)c(O)cc2c1
- inhibition [1]: 9%
- inhibition [2]: 42%

SMILES: O=C(Nc1nc2cc(O)c(O)cc2s1)C(c1ccc(Cl)cc1)c1ccc(Cl)cc1
- inhibition [1]: 58%
- IC50 (Nonstructural protein 3): 0.96 µM
